Laboratory results as given in ChEMBL document CHEMBL1687881, “Synthesis and evaluation of aroylthiourea derivatives of 4-β-amino-4'-O-demethyl-4-desoxypodophyllotoxin as novel topoisomerase II inhibitors” (Eur J Med Chem, 2011).
The source made the active and inactive calls. No cut-off for these calls is given here.

What was measured:
[1] = test system: HCT-116; test: Cytotoxicity against human HCT116 cells assessed as cell growth inhibition after 3 days by MTT assay; assay type: functional, cell-based; conditions: HCT-116, 72 h
Summary of the method: (§1)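 Cells grown in RPMI-1640 with 10% FBS, penicillin 100 U/mL and streptomycin, 37 °C, 5% CO2. Exponential-phase cells seeded at 5 × 10⁴–1 × 10⁵ cells/mL, grown overnight, then treated with DMSO-predissolved compounds for 3 days. Medium replaced by MTT for 4 h at 37 °C; formazan dissolved in SDS/DMF/water/acetic acid buffer (pH 4.7); absorbance read at 570 nm. At least three independent experiments.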

[2] = test system: HepG2; test: Cytotoxicity against human HepG2 cells assessed as cell growth inhibition after 3 days by MTT assay; assay type: functional, cell-based; conditions: HepG2, 72 h; summary of the method: as §1
[3] = test system: A549; test: Cytotoxicity against human A549 cells assessed as cell growth inhibition after 3 days by MTT assay; assay type: functional, cell-based; conditions: A549, 72 h; summary of the method: as §1
[4] = target: DNA topoisomerase 2-alpha (Homo sapiens) (UniProt P11388); test: Inhibition human topoisomerase 2 kDNA decatenation activity at 200 uM
Chain of DNA topoisomerase 2-alpha (Homo sapiens) (P11388 whole entry): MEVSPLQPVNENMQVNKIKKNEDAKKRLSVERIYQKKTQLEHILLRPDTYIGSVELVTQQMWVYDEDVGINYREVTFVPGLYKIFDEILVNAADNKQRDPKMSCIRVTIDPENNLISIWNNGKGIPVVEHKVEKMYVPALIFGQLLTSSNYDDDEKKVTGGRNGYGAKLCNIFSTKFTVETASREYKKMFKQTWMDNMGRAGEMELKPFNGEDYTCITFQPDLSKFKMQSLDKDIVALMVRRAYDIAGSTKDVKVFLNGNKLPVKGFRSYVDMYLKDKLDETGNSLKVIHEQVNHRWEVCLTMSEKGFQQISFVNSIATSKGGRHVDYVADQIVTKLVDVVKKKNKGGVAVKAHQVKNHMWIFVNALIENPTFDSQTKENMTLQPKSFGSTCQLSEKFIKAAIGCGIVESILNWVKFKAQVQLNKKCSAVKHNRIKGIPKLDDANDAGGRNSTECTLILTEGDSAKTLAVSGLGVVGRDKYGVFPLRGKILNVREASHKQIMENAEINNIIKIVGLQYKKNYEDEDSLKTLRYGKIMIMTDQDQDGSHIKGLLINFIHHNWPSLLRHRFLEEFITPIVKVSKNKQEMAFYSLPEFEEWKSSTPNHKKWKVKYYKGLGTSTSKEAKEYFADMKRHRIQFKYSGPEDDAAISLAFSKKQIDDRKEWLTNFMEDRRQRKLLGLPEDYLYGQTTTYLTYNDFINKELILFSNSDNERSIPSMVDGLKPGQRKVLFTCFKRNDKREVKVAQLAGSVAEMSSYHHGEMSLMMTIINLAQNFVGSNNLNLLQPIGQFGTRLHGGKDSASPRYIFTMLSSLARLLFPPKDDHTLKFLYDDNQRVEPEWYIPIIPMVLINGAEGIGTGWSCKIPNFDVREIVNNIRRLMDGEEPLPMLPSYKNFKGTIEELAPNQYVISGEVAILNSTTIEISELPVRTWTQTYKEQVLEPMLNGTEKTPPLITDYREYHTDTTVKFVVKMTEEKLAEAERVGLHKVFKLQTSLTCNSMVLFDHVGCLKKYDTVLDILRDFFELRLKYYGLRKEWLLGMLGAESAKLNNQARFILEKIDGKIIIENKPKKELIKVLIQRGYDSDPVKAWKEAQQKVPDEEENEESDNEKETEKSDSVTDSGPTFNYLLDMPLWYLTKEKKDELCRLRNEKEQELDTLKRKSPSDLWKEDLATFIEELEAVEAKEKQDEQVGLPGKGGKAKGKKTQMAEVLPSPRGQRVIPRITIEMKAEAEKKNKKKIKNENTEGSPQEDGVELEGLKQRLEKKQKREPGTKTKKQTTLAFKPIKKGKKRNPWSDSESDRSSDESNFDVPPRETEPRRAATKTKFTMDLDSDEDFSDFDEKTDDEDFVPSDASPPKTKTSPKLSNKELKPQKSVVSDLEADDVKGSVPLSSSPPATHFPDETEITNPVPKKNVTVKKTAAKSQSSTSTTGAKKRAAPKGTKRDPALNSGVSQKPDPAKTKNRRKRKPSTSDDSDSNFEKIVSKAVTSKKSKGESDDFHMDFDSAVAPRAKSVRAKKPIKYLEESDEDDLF

[5] = test system: HCT-116; test: Cell cycle arrest in human HCT116 cells assessed as accumulation at G2/M phase at 2.5 uM after 24 hrs using propidium iodide by fluorescence flow cytometry; assay type: functional
Summary of the method: (§2)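 HCT-116 cells incubated 24 h with test agent at […], stained with propidium iodide; DNA content analysed by fluorescence flow cytometry to give percentage of cells per cell-cycle phase. Values are means of at least three independent experiments.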

[6] = test system: HCT-116; test: Cell cycle arrest in human HCT116 cells assessed as accumulation at sub G1 phase at 2.5 uM after 24 hrs using propidium iodide by fluorescence flow cytometry; assay type: functional; summary of the method: as §2
[7] = test system: HCT-116; test: Cell cycle arrest in human HCT116 cells assessed as accumulation at G1 phase at 5 uM after 24 hrs using propidium iodide by fluorescence flow cytometry; assay type: functional; summary of the method: as §2
[8] = test system: HCT-116; test: Cell cycle arrest in human HCT116 cells assessed as accumulation at S phase at 5 uM after 24 hrs using propidium iodide by fluorescence flow cytometry; assay type: functional; summary of the method: as §2
[9] = test system: HCT-116; test: Cell cycle arrest in human HCT116 cells assessed as accumulation at G2/M phase at 5 uM after 24 hrs using propidium iodide by fluorescence flow cytometry; assay type: functional; summary of the method: as §2
[10] = test system: HCT-116; test: Cell cycle arrest in human HCT116 cells assessed as accumulation at sub G1 phase at 5 uM after 24 hrs using propidium iodide by fluorescence flow cytometry; assay type: functional; summary of the method: as §2
[11] = test system: HCT-116; test: Cell cycle arrest in human HCT116 cells assessed as accumulation at G1 phase at 10 uM after 24 hrs using propidium iodide by fluorescence flow cytometry; assay type: functional; summary of the method: as §2
[12] = test system: HCT-116; test: Cell cycle arrest in human HCT116 cells assessed as accumulation at S phase at 10 uM after 24 hrs using propidium iodide by fluorescence flow cytometry; assay type: functional; summary of the method: as §2
[13] = test system: HCT-116; test: Cell cycle arrest in human HCT116 cells assessed as accumulation at G2/M phase at 10 uM after 24 hrs using propidium iodide by fluorescence flow cytometry; assay type: functional; summary of the method: as §2
[14] = test system: HCT-116; test: Cell cycle arrest in human HCT116 cells assessed as accumulation at sub G1 phase at 10 uM after 24 hrs using propidium iodide by fluorescence flow cytometry; assay type: functional; summary of the method: as §2
[15] = test system: HCT-116; test: Cell cycle arrest in human HCT116 cells assessed as accumulation at G1 phase at 1.25 uM after 24 hrs using propidium iodide by fluorescence flow cytometry; assay type: functional; summary of the method: as §2
[16] = test system: HCT-116; test: Cell cycle arrest in human HCT116 cells assessed as accumulation at S phase at 1.25 uM after 24 hrs using propidium iodide by fluorescence flow cytometry; assay type: functional; summary of the method: as §2
[17] = test system: HCT-116; test: Cell cycle arrest in human HCT116 cells assessed as accumulation at G2/M phase at 1.25 uM after 24 hrs using propidium iodide by fluorescence flow cytometry; assay type: functional; summary of the method: as §2
[18] = test system: HCT-116; test: Cell cycle arrest in human HCT116 cells assessed as accumulation at sub G1 phase at 1.25 uM after 24 hrs using propidium iodide by fluorescence flow cytometry; assay type: functional; summary of the method: as §2
[19] = test system: HCT-116; test: Cell cycle arrest in human HCT116 cells assessed as accumulation at G1 phase at 2.5 uM after 24 hrs using propidium iodide by fluorescence flow cytometry; assay type: functional; summary of the method: as §2
[20] = test system: HCT-116; test: Cell cycle arrest in human HCT116 cells assessed as accumulation at S phase at 2.5 uM after 24 hrs using propidium iodide by fluorescence flow cytometry; assay type: functional; summary of the method: as §2

SMILES | IC50 [1] | IC50 [2] | IC50 [3] | other results
COc1cc([C@@H]2c3cc4c(cc3[C@@H](NC(=S)NC(=O)c3ccc(Cl)cc3)[C@H]3COC(=O)[C@H]23)OCO4)cc(OC)c1O | 7.2 µM | 7.6 µM | 11.5 µM | –
COc1cc([C@@H]2c3cc4c(cc3[C@@H](NC(=S)NC(=O)c3ccccc3I)[C@H]3COC(=O)[C@H]23)OCO4)cc(OC)c1O | 6.7 µM | 6.7 µM | 15.1 µM | inhibition [4]: Active
COc1cc([C@@H]2c3cc4c(cc3[C@@H](NC(=S)NC(=O)c3cccc(Cl)c3)[C@H]3COC(=O)[C@H]23)OCO4)cc(OC)c1O | 6.8 µM | 7.6 µM | 17.9 µM | –
COc1cc([C@@H]2c3cc4c(cc3[C@@H](NC(=S)NC(=O)c3cccc5ccccc35)[C@H]3COC(=O)[C@H]23)OCO4)cc(OC)c1O | 2.2 µM | 18.7 µM | 6 µM | inhibition [4]: Active
COc1cc([C@@H]2c3cc4c(cc3[C@@H](NC(=S)NC(=O)c3cccc(C)c3)[C@H]3COC(=O)[C@H]23)OCO4)cc(OC)c1O | 5.5 µM | 4.6 µM | 13.3 µM | –
COc1cc([C@@H]2c3cc4c(cc3[C@@H](N)[C@H]3COC(=O)[C@H]23)OCO4)cc(OC)c1O | 2.1 µM | 1.5 µM | 5.2 µM | –
COc1cc([C@@H]2c3cc4c(cc3[C@@H](O[C@@H]3O[C@@H]5CO[C@@H](C)O[C@H]5[C@H](O)[C@H]3O)[C@H]3COC(=O)[C@H]23)OCO4)cc(OC)c1O [ETOPOSIDE] | 13.5 µM | 4.9 µM | 21.4 µM | –
COc1cc([C@@H]2c3cc4c(cc3[C@@H](NC(=S)NC(=O)c3ccc(F)cc3)[C@H]3COC(=O)[C@H]23)OCO4)cc(OC)c1O | 6.8 µM | 8.3 µM | 10.8 µM | –
COc1cc([C@@H]2c3cc4c(cc3[C@@H](NC(=S)NC(=O)c3ccccc3)[C@H]3COC(=O)[C@H]23)OCO4)cc(OC)c1O | 6.3 µM | 6.1 µM | 9.8 µM | Activity [5]: 93.11%; Activity [6]: 0%; Activity [7]: 4.23%; Activity [8]: 0%; Activity [9]: 95.77%; Activity [10]: 0%; Activity [11]: 3.55%; Activity [12]: 0%; Activity [13]: 96.45%; Activity [14]: 0%; inhibition [4]: Active; Activity [15]: 48.6%; Activity [16]: 8.74%; Activity [17]: 42.66%; Activity [18]: 0%; Activity [19]: 1.8%; Activity [20]: 5.09%
COc1cc([C@@H]2c3cc4c(cc3[C@@H](NC(=S)NC(=O)c3ccc(C)cc3)[C@H]3COC(=O)[C@H]23)OCO4)cc(OC)c1O | 6.8 µM | 3 µM | 11.3 µM | –
COc1cc([C@@H]2c3cc4c(cc3[C@@H](NC(=S)NC(=O)c3ccccc3Br)[C@H]3COC(=O)[C@H]23)OCO4)cc(OC)c1O | 6.2 µM | 5.1 µM | 11.4 µM | –
COc1cc([C@@H]2c3cc4c(cc3[C@@H](NC(=S)NC(=O)c3ccccc3Cl)[C@H]3COC(=O)[C@H]23)OCO4)cc(OC)c1O | 7.7 µM | 7.7 µM | 10.3 µM | –
COc1cc([C@@H]2c3cc4c(cc3[C@@H](NC(=S)NC(=O)c3ccccc3C)[C@H]3COC(=O)[C@H]23)OCO4)cc(OC)c1O | 4.7 µM | 5.2 µM | 12.2 µM | –
